Source: ChEMBL document CHEMBL3580613, “First enantiospecific syntheses of marine merosesquiterpenes neopetrosiquinones a and B: evaluation of biological activity” (J Nat Prod, 2015)
Active and inactive are the calls of the source. No cut-off for these calls is given here.

Assays:
T84 [1] = assay: Induction of cell cycle arrest in 24 hrs serum-starved human T84 cells assessed as accumulation at G2-M phase at 2 times antiproliferative IC50 incubated for 24 hrs by propidium iodide staining based flow cytometry (reference value: 18 +/- 1%); type: functional
A549 [2] = assay: Induction of cell cycle arrest in 24 hrs serum-starved human A549 cells assessed as accumulation at S phase at antiproliferative IC50 incubated for 24 hrs by propidium iodide staining based flow cytometry (reference value: 12 +/- 0.9%); type: functional
MCF7 [3] = assay: Induction of cell cycle arrest in 24 hrs serum-starved human MCF7 cells assessed as accumulation at S phase at 2 times antiproliferative IC50 incubated for 24 hrs by propidium iodide staining based flow cytometry (reference value: 17 +/- 0.8%); type: functional
A549 [4] = assay: Induction of cell cycle arrest in 24 hrs serum-starved human A549 cells assessed as accumulation at S phase at 2 times antiproliferative IC50 incubated for 24 hrs by propidium iodide staining based flow cytometry (reference value: 12 +/- 0.9%); type: functional
A549 [5] = assay: Induction of apoptosis in 24 hrs serum-starved human A549 cells assessed as accumulation at subG1 phase at 2 times antiproliferative IC50 incubated for 24 hrs by propidium iodide staining based flow cytometry (reference value: 3.5 +/- 1.1%); type: functional
A549 [6] = assay: Induction of cell cycle arrest in 24 hrs serum-starved human A549 cells assessed as accumulation at G2-M phase at antiproliferative IC50 incubated for 24 hrs by propidium iodide staining based flow cytometry (reference value: 22 +/- 1.8%); type: functional
T84 [7] = assay: Induction of apoptosis in 24 hrs serum-starved human T84 cells assessed as accumulation at subG1 phase at 2 times antiproliferative IC50 incubated for 24 hrs by propidium iodide staining based flow cytometry (reference value: 4 +/- 0.3%); type: functional
T84 [8] = assay: Induction of cell cycle arrest in 24 hrs serum-starved human T84 cells assessed as accumulation at S phase at 2 times antiproliferative IC50 incubated for 24 hrs by propidium iodide staining based flow cytometry (reference value: 13 +/- 0.6%); type: functional
T84 [9] = assay: Antiproliferative activity against human T84 cells incubated for 3 days by sulforhodamine B assay; type: functional, cell-based; conditions: T84, 72 h
Method in brief: (§1)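 Cells in DMEM with 10% heat-inactivated FBS, penicillin–streptomycin and 2 mM L-glutamine at 37 °C, 5% CO2. Seeded at 5 × 10^3 cells/cm2 in quadruplicate. After 24 h, exposed to increasing compound concentrations for 3 days. Fixed with cold 10% TCA, stained with 0.4% sulforhodamine in 1% acetic acid, dye solubilized in 10 mM Tris-base pH 10.5, OD read at 492 nm. IC50 by linear interpolation on semilog dose–response curve. Mean ± SEM of four independent determinations.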

MCF7 [10] = assay: Induction of apoptosis in 24 hrs serum-starved human MCF7 cells assessed as accumulation at subG1 phase at antiproliferative IC50 incubated for 24 hrs by propidium iodide staining based flow cytometry (reference value: 4 +/- 1.1%); type: functional
MCF7 [11] = assay: Induction of cell cycle arrest in 24 hrs serum-starved human MCF7 cells assessed as accumulation at G0-G1 phase at 2 times antiproliferative IC50 incubated for 24 hrs by propidium iodide staining based flow cytometry (reference value: 51 +/- 0.9%); type: functional
MCF7 [12] = assay: Induction of cell cycle arrest in 24 hrs serum-starved human MCF7 cells assessed as accumulation at G0-G1 phase at antiproliferative IC50 incubated for 24 hrs by propidium iodide staining based flow cytometry (reference value: 51 +/- 0.9%); type: functional
MCF7 [13] = assay: Induction of apoptosis in human MCF7 cells at antiproliferative IC50 incubated for 6 hrs by fluorescence microscopy based TUNEL DNA fragmentation assay; type: functional, cell-based
A549 [14] = assay: Induction of cell cycle arrest in 24 hrs serum-starved human A549 cells assessed as accumulation at G0-G1 phase at antiproliferative IC50 incubated for 24 hrs by propidium iodide staining based flow cytometry (reference value: 62 +/- 1%); type: functional
MCF7 [15] = assay: Induction of cell cycle arrest in 24 hrs serum-starved human MCF7 cells assessed as accumulation at G2-M phase at 2 times antiproliferative IC50 incubated for 24 hrs by propidium iodide staining based flow cytometry (reference value: 28 +/- 0.3%); type: functional
MCF7 [16] = assay: Induction of cell cycle arrest in 24 hrs serum-starved human MCF7 cells assessed as accumulation at S phase at antiproliferative IC50 incubated for 24 hrs by propidium iodide staining based flow cytometry (reference value: 17 +/- 0.8%); type: functional
A549 [17] = assay: Induction of cell cycle arrest in 24 hrs serum-starved human A549 cells assessed as accumulation at G2-M phase at 2 times antiproliferative IC50 incubated for 24 hrs by propidium iodide staining based flow cytometry (reference value: 22 +/- 1.8%); type: functional
T84 [18] = assay: Induction of cell cycle arrest in 24 hrs serum-starved human T84 cells assessed as accumulation at G2-M phase at antiproliferative IC50 incubated for 24 hrs by propidium iodide staining based flow cytometry (reference value: 18 +/- 1%); type: functional
T84 [19] = assay: Induction of cell cycle arrest in 24 hrs serum-starved human T84 cells assessed as accumulation at G0-G1 phase at 2 times antiproliferative IC50 incubated for 24 hrs by propidium iodide staining based flow cytometry (reference value: 65 +/- 1.1%); type: functional
A549 [20] = assay: Antiproliferative activity against human A549 cells incubated for 3 days by sulforhodamine B assay; type: functional, cell-based; conditions: A549, 72 h; method in brief: as §1
T84 [21] = assay: Induction of cell cycle arrest in 24 hrs serum-starved human T84 cells assessed as accumulation at S phase at antiproliferative IC50 incubated for 24 hrs by propidium iodide staining based flow cytometry (reference value: 13 +/- 0.6%); type: functional
T84 [22] = assay: Induction of apoptosis in 24 hrs serum-starved human T84 cells assessed as accumulation at subG1 phase at antiproliferative IC50 incubated for 24 hrs by propidium iodide staining based flow cytometry (reference value: 4 +/- 0.3%); type: functional
A549 [23] = assay: Induction of cell cycle arrest in 24 hrs serum-starved human A549 cells assessed as accumulation at G0-G1 phase at 2 times antiproliferative IC50 incubated for 24 hrs by propidium iodide staining based flow cytometry (reference value: 62 +/- 1%); type: functional
T84 [24] = assay: Induction of cell cycle arrest in 24 hrs serum-starved human T84 cells assessed as accumulation at G0-G1 phase at antiproliferative IC50 incubated for 24 hrs by propidium iodide staining based flow cytometry (reference value: 65 +/- 1.1%); type: functional
A549 [25] = assay: Induction of apoptosis in 24 hrs serum-starved human A549 cells assessed as accumulation at subG1 phase at antiproliferative IC50 incubated for 24 hrs by propidium iodide staining based flow cytometry (reference value: 3.5 +/- 1.1%); type: functional
MCF7 [26] = assay: Antiproliferative activity against human MCF7 cells incubated for 3 days by sulforhodamine B assay; type: functional, cell-based; conditions: MCF7, 72 h; method in brief: as §1
MCF7 [27] = assay: Induction of apoptosis in 24 hrs serum-starved human MCF7 cells assessed as accumulation at subG1 phase at 2 times antiproliferative IC50 incubated for 24 hrs by propidium iodide staining based flow cytometry (reference value: 4 +/- 1.1%); type: functional
MCF7 [28] = assay: Induction of cell cycle arrest in 24 hrs serum-starved human MCF7 cells assessed as accumulation at G2-M phase at antiproliferative IC50 incubated for 24 hrs by propidium iodide staining based flow cytometry (reference value: 28 +/- 0.3%); type: functional
MCF7 [29] = assay: Induction of apoptosis in human MCF7 cells at 2 times antiproliferative IC50 incubated for 6 hrs by fluorescence microscopy based TUNEL DNA fragmentation assay; type: functional, cell-based
Trypanosoma cruzi = assay: Antiparasitic activity against Trypanosoma cruzi; type: functional, organism-based

| IC50 (A549 [20]) | Structure (SMILES) | Activity (T84 [1]) | Activity (A549 [2]) | Activity (MCF7 [3]) | Activity (A549 [4]) | Activity (A549 [5]) | Activity (A549 [6]) | Activity (T84 [7]) | Activity (T84 [8]) | IC50 (T84 [9]) | Activity (MCF7 [10]) | Activity (MCF7 [11]) | Activity (MCF7 [12]) | Activity (A549 [14]) | Activity (MCF7 [15]) | Activity (MCF7 [16]) | Activity (A549 [17]) | Activity (T84 [18]) | Activity (T84 [19]) | Activity (T84 [21]) | also measured |
| --- | --- | --- | --- | --- | --- | --- | --- | --- | --- | --- | --- | --- | --- | --- | --- | --- | --- | --- | --- | --- | --- |
| 8.3 µM | C[C@]1(CO)CCC[C@]2(C)c3cc4c(cc3C=C[C@@H]12)C(=O)C=CC4=O | 7.1% | 16% | 0.7% | 12% | 6.1% | 17% | 14% | 9% | 11.5 µM | 32% | 5% | 39% | 62% | 1.7% | 12% | 15% | 18% | 71% | 17% | Activity (MCF7 [13]): Active; Activity (T84 [22]): 6.2%; Activity (A549 [23]): 67%; Activity (T84 [24]): 59%; Activity (A549 [25]): 4%; IC50 (MCF7 [26]): 7.7 µM; Activity (MCF7 [27]): 93%; Activity (MCF7 [28]): 17% |
| 21 µM | COc1ccc(OC)c2cc3c(cc12)C(=O)C[C@H]1[C@@](C)(CO)CCC[C@]31C | 6.1% | 12% | 0.7% | 7.5% | 18% | 14% | 8.2% | 9.4% | 42 µM | 6.6% | 6.9% | 66% | 68% | 1% | 11% | 8% | 12% | 76% | 15% | Activity (MCF7 [29]): Active; Activity (T84 [22]): 5.7%; Activity (A549 [23]): 67%; Activity (T84 [24]): 68%; Activity (A549 [25]): 5.7%; IC50 (MCF7 [26]): 33 µM; Activity (MCF7 [27]): 91%; Activity (MCF7 [28]): 17% |
|  | CC1(C)CCC[C@@]2(C)c3cc4c(cc3CC[C@H]12)C(=O)C=CC4=O [CYCLOZONARONE] |  |  |  |  |  |  |  |  |  |  |  |  |  |  |  |  |  |  |  | IC50 (Trypanosoma cruzi): 0.7 µM |
| 4.1 µM | C[C@]1(CO)CCC[C@]2(C)c3cc4c(cc3C(=O)C[C@@H]12)C(=O)C=CC4=O | 15% | 14% | 6.4% | 16% | 8.1% | 20% | 6.3% | 17% | 8 µM | 34% | 24% | 37% | 63% | 9.7% | 9.4% | 17% | 17% | 62% | 15% | Activity (MCF7 [13]): Active; Activity (T84 [22]): 5.6%; Activity (A549 [23]): 59%; Activity (T84 [24]): 63%; Activity (A549 [25]): 3.9%; IC50 (MCF7 [26]): 6.6 µM; Activity (MCF7 [27]): 60%; Activity (MCF7 [28]): 19% |
